# In ChEMBL document CHEMBL5303300, “EUbOPEN Chemogenomics Library - Multiplex” (2023):
# Several values for one entry are separate records, joined by “and”; a condition that tells them apart may be missing. Equal entries are not always repeated.
# Test system: U2OS
# Experiment: Multiplex assay against U2OS
# Format: toxicity, cell-based
# Settings: human, number of replicates 2
# How it was run: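 On a CQ1 microscope at 37°C and 5% CO2, live cells were imaged after compound addition. They had been stained at seeding with Hoechst33342, BioTracker Green Microtubule Cytoskeleton Dye, MitoTracker Red and Annexin V Alexa Fluor 680. CellPathfinder machine-learning gating assigned cells to Hoechst high-intensity objects or normal cells, normal cells to healthy, pyknosed or fragmented nuclei, and pyknosed cells to mitotic or apoptotic. Tubulin, mitochondrial-mass and membrane-permeability phenotypes are per cents of healthy-nucleus cells.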
# [1] = 12 h, 1 µM, compound concentration 1 uM
# [2] = 12 h, 10 µM, compound concentration 10 uM
# [3] = 24 h, 1 µM, compound concentration 1 uM
# [4] = 24 h, 10 µM, compound concentration 10 uM
# [5] = 48 h, 1 µM, compound concentration 1 uM
# [6] = 48 h, 10 µM, compound concentration 10 uM
compound,measurement,setting,value
COc1ccc2cc(S(=O)(=O)N[C@H](CC(=O)N[C@H](Cc3ccc(CN4[C@H](C)CCC[C@@H]4C)cc3)C(=O)N(C)C(C)C)c3ccc4c(c3)OCO4)ccc2c1.Cl,Population Apoptotic (%),[1],20% and 30%
same,Population Fragmented Nuclei (%),[1],8% and 4%
same,Population Healthy Nuclei (%),[1],76% and 85%
same,Population Hoechst High Intensity Objects (%),[1],2% and 0%
same,Population Membrane Permeable-Phenotype (%),[1],11% and 14%
same,Population Mitochondria Different-Phenotype (%),[1],7% and 20%
same,Population Mitotic Cells (%),[1],80% and 69%
same,Population Normal (%),[1],97% and 99%
same,Population Pyknosed Nuclei (%),[1],14% and 10%
same,Population Tubulin-Different-Phenotype (%),[1],30% and 45%
same,Population Apoptotic (%),[2],100% and 66%
same,Population Healthy Nuclei (%),[2],50% and 75%
same,Population Hoechst High Intensity Objects (%),[2],3% and 0%
same,Population Membrane Permeable-Phenotype (%),[2],81% and 37%
same,Population Mitochondria Different-Phenotype (%),[2],81% and 58%
same,Population Normal (%),[2],96% and 100%
same,Population Pyknosed Nuclei (%),[2],18% and 21%
same,Population Tubulin-Different-Phenotype (%),[2],93% and 100%
same,Population Apoptotic (%),[3],50%
same,Population Fragmented Nuclei (%),[3],5% and 6%
same,Population Healthy Nuclei (%),[3],79% and 73%
same,Population Hoechst High Intensity Objects (%),[3],2% and 0%
same,Population Membrane Permeable-Phenotype (%),[3],3% and 11%
same,Population Mitochondria Different-Phenotype (%),[3],12% and 21%
same,Population Mitotic Cells (%),[3],50% and 49%
same,Population Normal (%),[3],97% and 99%
same,Population Pyknosed Nuclei (%),[3],15% and 19%
same,Population Tubulin-Different-Phenotype (%),[3],32% and 42%
same,Population Apoptotic (%),[4],72% and 81%
same,Population Fragmented Nuclei (%),[4],21% and 7%
same,Population Healthy Nuclei (%),[4],43% and 62%
same,Population Hoechst High Intensity Objects (%),[4],3% and 0%
same,Population Membrane Permeable-Phenotype (%),[4],92% and 74%
same,Population Mitochondria Different-Phenotype (%),[4],71% and 61%
same,Population Mitotic Cells (%),[4],27% and 18%
same,Population Normal (%),[4],96% and 100%
same,Population Pyknosed Nuclei (%),[4],34% and 30%
same,Population Tubulin-Different-Phenotype (%),[4],100% and 98%
same,Population Apoptotic (%),[5],76% and 84%
same,Population Fragmented Nuclei (%),[5],18% and 7%
same,Population Healthy Nuclei (%),[5],60% and 74%
same,Population Hoechst High Intensity Objects (%),[5],0%
same,Population Membrane Permeable-Phenotype (%),[5],7% and 13%
same,Population Mitochondria Different-Phenotype (%),[5],10% and 18%
same,Population Mitotic Cells (%),[5],23% and 15%
same,Population Normal (%),[5],100% and 99%
same,Population Pyknosed Nuclei (%),[5],20% and 17%
same,Population Tubulin-Different-Phenotype (%),[5],25% and 32%
same,Population Apoptotic (%),[6],100% and 95%
same,Population Healthy Nuclei (%),[6],22% and 42%
same,Population Hoechst High Intensity Objects (%),[6],0%
same,Population Membrane Permeable-Phenotype (%),[6],83% and 85%
same,Population Mitochondria Different-Phenotype (%),[6],50% and 70%
same,Population Mitotic Cells (%),[6],0% and 4%
same,Population Normal (%),[6],100%
same,Population Pyknosed Nuclei (%),[6],40% and 51%
same,Population Tubulin-Different-Phenotype (%),[6],83% and 99%
COc1ccc(F)c(F)c1C(=O)c1cnc(NC2CCN(S(C)(=O)=O)CC2)nc1N [RG-547],Population Apoptotic (%),[1],25% and 66%
same,Population Fragmented Nuclei (%),[1],21% and 7%
same,Population Healthy Nuclei (%),[1],68% and 81%
same,Population Hoechst High Intensity Objects (%),[1],0% and 1%
same,Population Membrane Permeable-Phenotype (%),[1],7% and 3%
same,Population Mitochondria Different-Phenotype (%),[1],3% and 2%
same,Population Mitotic Cells (%),[1],75% and 33%
same,Population Normal (%),[1],100% and 98%
same,Population Pyknosed Nuclei (%),[1],10%
same,Population Tubulin-Different-Phenotype (%),[1],69% and 80%
same,Population Apoptotic (%),[2],77% and 70%
same,Population Fragmented Nuclei (%),[2],20% and 12%
same,Population Healthy Nuclei (%),[2],44% and 42%
same,Population Hoechst High Intensity Objects (%),[2],0% and 1%
same,Population Membrane Permeable-Phenotype (%),[2],9% and 14%
same,Population Mitochondria Different-Phenotype (%),[2],0% and 6%
same,Population Mitotic Cells (%),[2],22% and 30%
same,Population Normal (%),[2],100% and 98%
same,Population Pyknosed Nuclei (%),[2],36% and 44%
same,Population Tubulin-Different-Phenotype (%),[2],72% and 57%
same,Population Apoptotic (%),[3],57% and 70%
same,Population Fragmented Nuclei (%),[3],13% and 9%
same,Population Healthy Nuclei (%),[3],66% and 77%
same,Population Hoechst High Intensity Objects (%),[3],0%
same,Population Membrane Permeable-Phenotype (%),[3],4%
same,Population Mitochondria Different-Phenotype (%),[3],4% and 3%
same,Population Mitotic Cells (%),[3],42% and 30%
same,Population Normal (%),[3],100% and 99%
same,Population Pyknosed Nuclei (%),[3],19% and 12%
same,Population Tubulin-Different-Phenotype (%),[3],66% and 79%
same,Population Apoptotic (%),[4],85%
same,Population Fragmented Nuclei (%),[4],15% and 12%
same,Population Healthy Nuclei (%),[4],41% and 32%
same,Population Hoechst High Intensity Objects (%),[4],0% and 2%
same,Population Membrane Permeable-Phenotype (%),[4],21% and 12%
same,Population Mitochondria Different-Phenotype (%),[4],21% and 12%
same,Population Mitotic Cells (%),[4],15% and 14%
same,Population Normal (%),[4],100% and 97%
same,Population Pyknosed Nuclei (%),[4],43% and 54%
same,Population Tubulin-Different-Phenotype (%),[4],68% and 72%
same,Population Apoptotic (%),[5],85%
same,Population Fragmented Nuclei (%),[5],30% and 20%
same,Population Healthy Nuclei (%),[5],39% and 65%
same,Population Hoechst High Intensity Objects (%),[5],0%
same,Population Membrane Permeable-Phenotype (%),[5],11% and 2%
same,Population Mitochondria Different-Phenotype (%),[5],5% and 1%
same,Population Mitotic Cells (%),[5],14%
same,Population Normal (%),[5],100% and 99%
same,Population Pyknosed Nuclei (%),[5],30% and 13%
same,Population Tubulin-Different-Phenotype (%),[5],66% and 75%
same,Population Apoptotic (%),[6],94% and 87%
same,Population Fragmented Nuclei (%),[6],14% and 10%
same,Population Healthy Nuclei (%),[6],11% and 2%
same,Population Hoechst High Intensity Objects (%),[6],5% and 0%
same,Population Mitotic Cells (%),[6],5% and 12%
same,Population Normal (%),[6],94% and 100%
same,Population Pyknosed Nuclei (%),[6],74% and 86%
same,Population Tubulin-Different-Phenotype (%),[6],88% and 100%
COc1ccncc1C(=O)NC(=O)Nc1ccc(-c2ccccc2)c(C(F)(F)F)c1,Population Apoptotic (%),[1],33% and 36%
same,Population Healthy Nuclei (%),[1],65% and 86%
same,Population Hoechst High Intensity Objects (%),[1],0%
same,Population Membrane Permeable-Phenotype (%),[1],0% and 1%
same,Population Mitochondria Different-Phenotype (%),[1],0% and 1%
same,Population Mitotic Cells (%),[1],66% and 63%
same,Population Normal (%),[1],100%
same,Population Pyknosed Nuclei (%),[1],11% and 9%
same,Population Tubulin-Different-Phenotype (%),[1],58% and 88%
same,Population Apoptotic (%),[2],25% and 33%
same,Population Fragmented Nuclei (%),[2],8% and 2%
same,Population Healthy Nuclei (%),[2],75% and 88%
same,Population Hoechst High Intensity Objects (%),[2],0%
same,Population Membrane Permeable-Phenotype (%),[2],2% and 1%
same,Population Mitochondria Different-Phenotype (%),[2],2% and 1%
same,Population Mitotic Cells (%),[2],75% and 66%
same,Population Normal (%),[2],100%
same,Population Pyknosed Nuclei (%),[2],16% and 9%
same,Population Tubulin-Different-Phenotype (%),[2],67% and 78%
same,Population Apoptotic (%),[3],66% and 57%
same,Population Healthy Nuclei (%),[3],63% and 90%
same,Population Hoechst High Intensity Objects (%),[3],0%
same,Population Membrane Permeable-Phenotype (%),[3],4% and 2%
same,Population Mitochondria Different-Phenotype (%),[3],0% and 1%
same,Population Mitotic Cells (%),[3],33% and 42%
same,Population Normal (%),[3],100%
same,Population Pyknosed Nuclei (%),[3],15% and 6%
same,Population Tubulin-Different-Phenotype (%),[3],62% and 89%
same,Population Apoptotic (%),[4],66% and 31%
same,Population Fragmented Nuclei (%),[4],1% and 3%
same,Population Healthy Nuclei (%),[4],93% and 90%
same,Population Hoechst High Intensity Objects (%),[4],0%
same,Population Membrane Permeable-Phenotype (%),[4],5% and 0%
same,Population Mitochondria Different-Phenotype (%),[4],0%
same,Population Mitotic Cells (%),[4],33% and 68%
same,Population Normal (%),[4],100%
same,Population Pyknosed Nuclei (%),[4],5% and 6%
same,Population Tubulin-Different-Phenotype (%),[4],72% and 79%
same,Population Apoptotic (%),[5],60% and 43%
same,Population Healthy Nuclei (%),[5],70% and 90%
same,Population Hoechst High Intensity Objects (%),[5],0%
same,Population Membrane Permeable-Phenotype (%),[5],2% and 1%
same,Population Mitochondria Different-Phenotype (%),[5],2% and 0%
same,Population Mitotic Cells (%),[5],40% and 56%
same,Population Normal (%),[5],100%
same,Population Pyknosed Nuclei (%),[5],10% and 7%
same,Population Tubulin-Different-Phenotype (%),[5],65% and 90%
same,Population Apoptotic (%),[6],23% and 69%
same,Population Fragmented Nuclei (%),[6],7% and 2%
same,Population Healthy Nuclei (%),[6],81% and 93%
same,Population Hoechst High Intensity Objects (%),[6],0%
same,Population Membrane Permeable-Phenotype (%),[6],0%
same,Population Mitochondria Different-Phenotype (%),[6],0%
same,Population Mitotic Cells (%),[6],76% and 30%
same,Population Normal (%),[6],100% and 99%
same,Population Pyknosed Nuclei (%),[6],10% and 4%
same,Population Tubulin-Different-Phenotype (%),[6],83%
CCOC(=O)Nc1cc(-c2ccc(C)c(NS(C)(=O)=O)c2)nn2c(C)nnc12,Population Apoptotic (%),[2],54% and 50% and 20%
same,Population Healthy Nuclei (%),[2],66% and 75% and 76% and 53%
same,Population Hoechst High Intensity Objects (%),[2],0%
same,Population Membrane Permeable-Phenotype (%),[2],3% and 0% and 5%
same,Population Mitochondria Different-Phenotype (%),[2],3% [middle of 4 runs]
same,Population Mitotic Cells (%),[2],45% and 50% and 80%
same,Population Normal (%),[2],100%
same,Population Pyknosed Nuclei (%),[2],24% and 19% and 17% and 15%
same,Population Tubulin-Different-Phenotype (%),[2],59% [middle of 4 runs]
same,Population Apoptotic (%),[4],70% and 65% and 53% and 66%
same,Population Healthy Nuclei (%),[4],59% and 69% and 67% and 50%
same,Population Hoechst High Intensity Objects (%),[4],0%
same,Population Membrane Permeable-Phenotype (%),[4],6% [middle of 4 runs]
same,Population Mitotic Cells (%),[4],29% and 35% and 46% and 33%
same,Population Normal (%),[4],100% and 99%
same,Population Pyknosed Nuclei (%),[4],20% [middle of 4 runs]
same,Population Tubulin-Different-Phenotype (%),[4],71% [middle of 4 runs]
same,Population Apoptotic (%),[6],85% and 72% and 76%
same,Population Fragmented Nuclei (%),[6],30% and 20% and 18%
same,Population Healthy Nuclei (%),[6],30% and 33% and 51%
same,Population Hoechst High Intensity Objects (%),[6],0% and 3%
same,Population Mitochondria Different-Phenotype (%),[6],9% and 0% and 3%
same,Population Mitotic Cells (%),[6],14% and 27% and 23%
same,Population Normal (%),[6],100% and 96% and 99%
same,Population Pyknosed Nuclei (%),[6],38% and 45% and 27% and 29%
